From ChEMBL document CHEMBL1152747, “Synthesis, SAR study and biological evaluation of novel pyrazolo[1,5-a]pyrimidin-7-yl phenyl amides as anti-proliferative agents” (Bioorg Med Chem, 2009)
The source made the active and inactive calls. The calls are words filed in the database; no cut-off is given here.

Tests used:
[1] = Antiproliferative activity against p21-/- human 80S14 cells; format: functional, cell-based
HCT-116 = experiment: Antiproliferative activity against p21+/+ human HCT116 cells; format: functional, cell-based
LoVo [2] = experiment: Antiproliferative activity against human LoVo cells; format: functional, cell-based
SW-620 = experiment: Antiproliferative activity against human SW620 cells; format: functional, cell-based
DLD-1 = experiment: Antiproliferative activity against human DLD1 cells; format: functional, cell-based
HT-29 = experiment: Antiproliferative activity against human HT-29 cells; format: functional, cell-based
[3] = Plasma concentration in mouse at 50 mg/kg, po after 4 hrs; format: ADME, organism-based; parameters: dose 50 mg/kg, route oral
In short: (§1)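 Nude mice were dosed orally at 50 mg/kg. Blood was sampled at 1 and 4 h, and plasma levels were reported in […].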

[4] = Plasma concentration in mouse at 50 mg/kg, po after 1 hr; format: ADME, organism-based; parameters: dose 50 mg/kg, route oral; in short: as §1
LoVo [5] = experiment: Anticancer activity against human LoVo cells xenografted mouse at 50 mg/kg, po administered 20 days measured on day 21 relative to control; format: functional
In short: (§2)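 Female athymic nu/nu mice were given 1×10^7 LoVo cells SC in the flank. Cells were cultured in RPMI with 10% FBS. At 90–120 mg tumour mass (day zero), mice were randomised 5 per group. Tumour mass was calculated as (length×width²)/2 every 7 days and expressed as relative growth versus day zero, treated versus control. Student t-test was run on log relative growth, with significance at p≤0.05.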

[6] = Binding affinity to tubulin
In short: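 Binding was read by the fluorescence change of compound and tubulin tryptophan residues on binding, using unlabelled tubulin with intrinsic tryptophan fluorescence as reporter. KD was derived from this signal.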

LoVo [7] = experiment: Anticancer activity against human LoVo cells xenografted mouse at 30 mg/kg, po administered 20 days measured on day 21 relative to control; format: functional; in short: as §2
[8] = Induction of oligomerization of tubulin

| Structure (SMILES) | IC50 [1] | IC50 (HCT-116) | further results |
| --- | --- | --- | --- |
| O=C(NC1CCCC1)c1cccc(-c2ccnc3c(C(=O)c4cccs4)cnn23)c1 | 390 nM | 6800 nM | – |
| CC(C)OC(=O)Nc1cccc(-c2ccnc3c(C(=O)c4cccs4)cnn23)c1 | 51 nM | – | – |
| CC(C)(C)CC(=O)Nc1cc(-c2ccnc3c(C(=O)c4cccs4)cnn23)ccc1F | 190 nM | 3700 nM | – |
| CC(C)CC(=O)Nc1cncc(-c2ccnc3c(C(=O)c4cccs4)cnn23)c1 | 7600 nM | > 2600 nM | – |
| O=C(Nc1ccccc1)c1cccc(-c2ccnc3c(C(=O)c4cccs4)cnn23)c1 | 310 nM | 5100 nM | – |
| CC(C)CC(=O)Nc1cc(-c2ccnc3c(C(=O)c4cccs4)cnn23)ccc1Cl | 430 nM | 8800 nM | – |
| CC(C)CNC(=O)c1cccc(-c2ccnc3c(C(=O)c4cccs4)cnn23)c1 | 400 nM | 5700 nM | IC50 (LoVo [2]): 150 nM; IC50 (SW-620): 150 nM; IC50 (DLD-1): 60 nM; IC50 (HT-29): 150 nM |
| CC(C)NC(=O)Nc1cc(-c2ccnc3c(C(=O)c4cccs4)cnn23)ccc1F | 41 nM | 5300 nM | concentration at 4 h [3]: 8 ng/mL; IC50 (LoVo [2]): 11 nM; concentration at 1 h [4]: 14 ng/mL; IC50 (SW-620): 12 nM; IC50 (DLD-1): 19 nM; IC50 (HT-29): 17 nM |
| CC(C)CC(=O)Nc1cc(-c2ccnc3c(C(=O)c4cccs4)cnn23)cs1 | 7800 nM | > 20000 nM | – |
| CC(C)CC(=O)Nc1ccc(-c2ccnc3c(C(=O)c4cccs4)cnn23)s1 | 2000 nM | > 20000 nM | IC50 (LoVo [2]): 680 nM; IC50 (SW-620): 760 nM; IC50 (DLD-1): 620 nM; IC50 (HT-29): 670 nM |
| CC(C)(C)CCNc1cccc(-c2ccnc3c(C(=O)c4cccs4)cnn23)c1 | 550 nM | 4800 nM | – |
| CC(C)CC(=O)Nc1cc(-c2ccnc3c(C(=O)c4cccs4)cnn23)ccc1F | 89 nM | 3200 nM | T/C (LoVo [5]): 24%; Kd [6]: 2500 nM; concentration at 4 h [3]: 40 ng/mL; T/C (LoVo [7]): 57%; IC50 (LoVo [2]): 15 nM; Activity [8]: inactive; concentration at 1 h [4]: 110 ng/mL; IC50 (SW-620): 15 nM; IC50 (DLD-1): 16 nM; IC50 (HT-29): 16 nM |
| COc1ccc(-c2ccnc3c(C(=O)c4cccs4)cnn23)cc1NC(=O)CC(C)C | 6400 nM | 19000 nM | – |
| CCCCNC(=O)c1cccc(-c2ccnc3c(C(=O)c4cccs4)cnn23)c1 | 340 nM | 5300 nM | – |
| CC(C)CC(=O)Nc1ccc(Cl)c(-c2ccnc3c(C(=O)c4cccs4)cnn23)c1 | 2800 nM | 20000 nM | – |
| CC(C)NC(=O)c1cccc(-c2ccnc3c(C(=O)c4cccs4)cnn23)c1 | 680 nM | > 13000 nM | – |
| CC(CC(=O)Nc1cc(-c2ccnc3c(C(=O)c4cccs4)cnn23)ccc1F)C(F)(F)F (stereo unspecified) | 120 nM | 2500 nM | – |
| CC(C)CC(=O)Nc1cccc(-c2ccnc3c(C(=O)c4cccs4)cnn23)c1 | 140 nM | – | Kd [6]: 4300 nM; Activity [8]: inactive |
| Cc1ccc(-c2ccnc3c(C(=O)c4cccs4)cnn23)cc1NC(=O)CC(C)C | 1000 nM | 9200 nM | – |
| CC(C)CCNc1cccc(-c2ccnc3c(C(=O)c4cccs4)cnn23)c1 | 770 nM | 5700 nM | IC50 (LoVo [2]): 81 nM; IC50 (SW-620): 110 nM; IC50 (DLD-1): 120 nM; IC50 (HT-29): 450 nM |
| CC(C)NC(=O)Nc1cccc(-c2ccnc3c(C(=O)c4cccs4)cnn23)c1 | 89 nM | – | – |
| C/C=C/CNc1cccc(-c2ccnc3c(C(=O)c4cccs4)cnn23)c1 | 430 nM | 3800 nM | – |
